Measurements as given in ChEMBL document CHEMBL1781996, “Potential anti-inflammatory constituents of the stems of Gordonia chrysandra” (J Nat Prod, 2011).

Legend:
[1] = Antiinflammatory activity in rat Polymorphonuclear leukocyte assessed as inhibition of LPS-induced nitric oxide production at 5 uM; assay type: functional
Summary of the method: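 Rat polymorphonuclear leukocytes stimulated with LPS; compounds tested at 5 μM, with dexamethasone at the same concentration as positive control. NO in culture supernatant was read by Griess reaction: equal volume of reagent (0.1% naphthylethylenediamine, 1% sulfanilamide in 5% phosphoric acid), 20 min at room temperature, A540, against sodium nitrite standards. Percent inhibition, n = 3.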

[2] = Antiinflammatory activity in Macrophage assessed as LPS-induced nitric oxide production by Griess assay; assay type: functional, cell-based
Summary of the method: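 LPS-activated macrophages. Nitrite in culture supernatant was measured by the Griess reaction: supernatant mixed with an equal volume of Griess reagent (0.1% w/v N-(1-naphthyl)ethylenediamine dihydrochloride plus 1% w/v sulfanilamide in 5% v/v phosphoric acid, combined within 1 h of use), 20 min at room temperature, then A540. Sodium nitrite standards were used. Result reported as IC50.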

| SMILES | inhibition at 5 µM [1] | IC50 [2] |
| --- | --- | --- |
| COc1cc(C(=O)OC[C@H]2O[C@@H](Oc3cc(O)c(OC)c(OC)c3)[C@H](O)[C@@H](O)[C@@H]2O)cc(OC)c1O | 4.7% |  |
| COc1cc(C(=O)OC[C@H]2O[C@@H](Oc3cc(O)c(OC)c(OC)c3)[C@H](O)[C@@H](O)[C@@H]2O)ccc1O | 6.5% |  |
| C[C@@H]1C[C@H]2[C@@H]3CCC4=CC(=O)C=C[C@]4(C)[C@@]3(F)[C@@H](O)C[C@]2(C)[C@@]1(O)C(=O)CO [DEXAMETHASONE] | 74.7% |  |
| C/C=C(/C)C(=O)O[C@H]1CC(C)(C)C[C@H]2C3=CC[C@@H]4[C@@]5(C)CC[C@H](O[C@@H]6O[C@H](C(=O)O)[C@@H](O)[C@H](O[C@@H]7OC[C@H](O)[C@H](O)[C@H]7O[C@@H]7OC[C@@H](O)[C@H](O)[C@H]7O)[C@H]6O[C@@H]6O[C@H](CO)[C@H](O)[C@H](O)[C@H]6O)C(C)(C)[C@@H]5CC[C@@]4(C)[C@]3(C)C[C@@H](O)[C@@]12CO [GORDONOSIDE I] | 96.6% | 140 nM |
| C/C=C(/C)C(=O)O[C@H]1CC(C)(C)C[C@H]2C3=CC[C@@H]4[C@@]5(C)CC[C@H](O[C@@H]6O[C@H](C(=O)O)[C@@H](O)[C@H](O[C@@H]7OC[C@H](O)[C@H](O)[C@H]7O[C@@H]7OC[C@@H](O)[C@H](O)[C@H]7O)[C@H]6O[C@@H]6O[C@H](CO)[C@H](O)[C@H](O)[C@H]6O)C(C)(C)[C@@H]5CC[C@@]4(C)[C@]3(C)[C@@H](O)[C@@H](O)[C@@]12CO [GORDONOSIDE J] | 9.1% |  |
| CC1(C)CC[C@]2(C(=O)O[C@@H]3O[C@H](CO)[C@@H](O)[C@H](O)[C@H]3O)[C@H](O)C[C@]3(C)C(=CC[C@@H]4[C@@]5(C)CC[C@H](O[C@@H]6O[C@H](C(=O)O)[C@@H](O)[C@H](O[C@@H]7OC[C@H](O)[C@H](O)[C@H]7O)[C@H]6O)C(C)(C)[C@@H]5CC[C@]43C)[C@@H]2C1 [GORDONOSIDE K] | 6.4% |  |
| CC1(C)CC[C@]2(C(=O)O[C@@H]3O[C@H](CO)[C@@H](O)[C@H](O)[C@H]3O)[C@H](O)C[C@]3(C)C(=CC[C@@H]4[C@@]5(C)CC[C@H](O[C@@H]6O[C@H](C(=O)O)[C@@H](O)[C@H](O[C@@H]7OC[C@H](O)[C@H](O)[C@H]7O[C@@H]7OC[C@H](O)[C@H](O)[C@H]7O)[C@H]6O)C(C)(C)[C@@H]5CC[C@]43C)[C@@H]2C1 [GORDONOSIDE L] | 14% |  |
| C[C@@H]1O[C@@H](O[C@H]2[C@H](O[C@@H]3[C@@H](O)[C@H](O[C@H]4CC[C@]5(C)[C@H]6CC=C7[C@@H]8CC(C)(C)CC[C@]8(C(=O)O[C@@H]8O[C@H](CO)[C@@H](O)[C@H](O)[C@H]8O)[C@H](O)C[C@@]7(C)[C@]6(C)CC[C@H]5C4(C)C)O[C@H](C(=O)O)[C@H]3O)OC[C@H](O)[C@@H]2O)[C@H](O)[C@H](O)[C@H]1O [GORDONOSIDE M] | 2.9% |  |
| CC1(C)CC[C@]2(C(=O)O[C@@H]3O[C@H](CO)[C@@H](O)[C@H](O)[C@H]3O)[C@H](O)C[C@]3(C)C(=CC[C@@H]4[C@@]5(C)CC[C@H](O[C@@H]6O[C@H](C(=O)O)[C@@H](O)[C@H](O[C@@H]7OC[C@H](O)[C@H](O)[C@H]7O[C@@H]7OC[C@@H](O)[C@H](O)[C@H]7O)[C@H]6O[C@@H]6O[C@H](CO)[C@@H](O)[C@H](O)[C@H]6O)C(C)(C)[C@@H]5CC[C@]43C)[C@@H]2C1 [GORDONOSIDE N] | 8.9% |  |
| CC1(C)CC[C@]2(C(=O)O[C@@H]3O[C@H](CO)[C@@H](O)[C@H](O)[C@H]3O)[C@H](O)C[C@]3(C)C(=CC[C@@H]4[C@@]5(C)CC[C@H](O[C@@H]6O[C@H](C(=O)O)[C@@H](O)[C@H](O[C@@H]7OC[C@H](O)[C@H](O)[C@H]7O[C@@H]7OC[C@@H](O)[C@H](O)[C@H]7O)[C@H]6O[C@@H]6O[C@H](CO)[C@H](O)[C@H](O)[C@H]6O)C(C)(C)[C@@H]5CC[C@]43C)[C@@H]2C1 [GORDONOSIDE O] | 12.6% |  |
| C[C@@H]1O[C@@H](O[C@@H]2[C@@H](O)[C@H](O[C@H]3[C@H](O[C@H]4CC[C@]5(C)[C@H]6CC=C7[C@@H]8CC(C)(C)CC[C@]8(C(=O)O[C@@H]8O[C@H](CO)[C@@H](O)[C@H](O)[C@H]8O)[C@H](O)C[C@@]7(C)[C@]6(C)CC[C@H]5C4(C)C)O[C@H](C(=O)O)[C@@H](O)[C@@H]3O[C@@H]3OC[C@@H](O)[C@H](O)[C@H]3O)O[C@H](CO)[C@H]2O)[C@H](O)[C@H](O)[C@H]1O [GORDONOSIDE P] | 5.9% |  |
